Screening data (PubChem BioAssay)
Sampled rows, rich in hits. Any-hit rate of the full collection: about 2.9%.
Apaf-1 inh: human Apaf-1 inhibition; reconstituted apoptosome caspase-3 activity, DEVD-Rh110 fluorescence; inhibition, % at 20 µM; 330,000 tested, 0.71% active; active means inhibition of at least 40% at 20 µM
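Material: cell-free apoptosome with Apaf-1, procaspase-3 and caspase-9; Buffer or medium: Hepes pH 7.5 with detergent and BSA; Reagent: cytochrome c trigger plus (Z-DEVD)2-Rh110 caspase-3 substrate; Times: compound with Apaf-1, dATP, procaspase-3 30 min, then 50 min reaction, room temperature; Technique: Rh110 fluorescence intensity.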
MEKK2wt PB1 HTS: raises or lowers MEK5 binding to wildtype human MEKK2 PB1 domain | binding response (% of control), % at 10 µM | Q9Y2U5 | bead flow cytometry, Alexa488-MEK5 binding to MEKK2 WT; actives lie on both sides | 290,000 tested, 1.1% active; in the data active means binding response below about 67% or above about 130%; inconclusive means no clear call, values can overlap the other calls; inactive means in between
MEKK3 PB1 HTS: modulators (inhibitors or enhancers) of MEK5 binding to human MEKK3 PB1 domain; Q99759; bead-based flow cytometry, Alexa488-MEK5 binding to MEKK3; actives lie on both sides; 0 = blocked by unlabeled MEK5, 100 = vehicle; binding response (% of control), % at 10 µM; 290,000 tested, 1.4% active; AID 1529;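 active means binding response more than 3 SD above or below the average of its plate-row segment, actives on both sides; inconclusive means wells at one plate position flagged as instrument error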;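 further: Alexa488 bead fluorescence after subtracting the streptavidin-only scavenger bead signal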
Target sequence (Q99759 whole entry, looked up, the tested form may be a part): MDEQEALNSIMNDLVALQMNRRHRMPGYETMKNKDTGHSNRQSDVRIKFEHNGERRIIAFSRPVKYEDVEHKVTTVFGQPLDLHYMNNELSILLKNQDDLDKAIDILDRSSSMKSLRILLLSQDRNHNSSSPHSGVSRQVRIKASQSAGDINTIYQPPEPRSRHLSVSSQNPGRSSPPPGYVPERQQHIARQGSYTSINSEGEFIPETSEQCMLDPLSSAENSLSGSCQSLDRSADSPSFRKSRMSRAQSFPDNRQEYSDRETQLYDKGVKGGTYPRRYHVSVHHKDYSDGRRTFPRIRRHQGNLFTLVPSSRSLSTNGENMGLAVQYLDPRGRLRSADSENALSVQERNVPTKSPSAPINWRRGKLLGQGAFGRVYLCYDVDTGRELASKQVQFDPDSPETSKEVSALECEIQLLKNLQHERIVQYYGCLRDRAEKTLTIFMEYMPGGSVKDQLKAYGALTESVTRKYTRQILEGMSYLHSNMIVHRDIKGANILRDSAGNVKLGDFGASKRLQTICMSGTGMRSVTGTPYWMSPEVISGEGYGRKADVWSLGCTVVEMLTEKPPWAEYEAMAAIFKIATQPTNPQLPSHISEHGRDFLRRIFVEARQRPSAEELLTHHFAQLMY
UBC13 inh: blocks human UBC13 polyubiquitin chain formation; P61088; TR-FRET; inhibition, % at 20 µM; 330,000 tested, 0.47% active; AID 485273; in the data active means inhibition above about 45%, passing the limit was not always enough; inconclusive means no clear call, values can overlap the other calls
MEKK2mut PB1 HTS: signal of MEK5 binding to mutant human MEKK2 PB1 domain; bead flow cytometry, Alexa488-MEK5 binding to MEKK2 mutant; percent response, % at 10 µM; 290,000 tested, 0.35% active; AID 1530; in the data active means percent response above about 24%, passing the limit was not always enough
Of the large screens only hits and unclear results are named; the others gave an inactive call; [ ] = dose if it differs, or a comment.

CCCNC(=O)OC[C@H]1O[C@H](CCO/N=C(\C)CCN2CCc3nc(-c4ccccc4)c(-c4ccccc4)cc3C2)C=C[C@@H]1Oc1ccc(OC)cc1	Apaf-1 inh 52.8
O=C(Nc1ccccc1C(=O)O)c1ccc(NC(=O)C2CC2)cc1	MEKK2wt PB1 HTS 1.0[inhibitor]
CC(=O)Nc1ccc(NC(=O)C(C)Sc2nnc(-c3cccs3)o2)cc1 (stereo not given)	none
Cc1ccc(C(=O)NNC(=O)C2CCN(S(=O)(=O)c3ccc(Cl)cc3)CC2)cc1	none
COc1ccc(NC(=O)/C(C#N)=C/c2ccc(OCCN3CCOCC3)c(OC)c2)c(OC)c1	none
CS(=O)(=O)N(Cc1ccc(Cl)cc1)c1ccc(C(=O)NCC2CCCO2)cc1 (stereo not given)	none
Cc1cccc(NC(=O)CSc2nc(C)c(Cc3ccccc3)c(=O)[nH]2)c1	none (no result: MEKK2wt PB1 HTS, MEKK3 PB1 HTS, MEKK2mut PB1 HTS)
CC(C)C(=O)NC(NC(=O)C(C)C)c1ccc([N+](=O)[O-])cc1	MEKK2wt PB1 HTS -1.0
O=C(COC(=O)c1cc(Cl)nc(Cl)c1)NCc1ccc2c(c1)OCO2	none (no result: MEKK2wt PB1 HTS, MEKK3 PB1 HTS, MEKK2mut PB1 HTS)
CN(C)CCCN(C(=O)c1ccc(S(=O)(=O)N2CCCC2)cc1)c1nc2c(F)cc(F)cc2s1	none (no result: MEKK2wt PB1 HTS, MEKK3 PB1 HTS, MEKK2mut PB1 HTS)
O=C(O)Cc1cn(-c2ccccc2)nc1-c1ccccc1	none
O=C1C(Cl)=C(Nc2ccccc2)C(=O)c2ccccc21	none (no result: Apaf-1 inh, UBC13 inh)
O=C(c1ccc(Br)o1)N1CCN(c2ccc3nnc(-c4ccccc4)n3n2)CC1	none
CCc1ccc2nc3sc(C(=O)N4CCc5ccccc54)c(N)c3cc2c1	MEKK2mut PB1 HTS 59.0
COc1ccc(C)cc1NC(=O)c1cc2c(s1)CCC2	none
COc1ccc([C@H](C)NC[C@H](O)c2ccc(O)c(NC=O)c2)cc1	none
Cc1c(NC(=O)COc2c(F)c(F)c(F)c(F)c2F)c(=O)n(-c2ccccc2)n1C	none
O=C(CC1C(=O)NCCN1CCCc1ccccc1)NCCc1ccccc1F (stereo not given)	MEKK2wt PB1 HTS 134.0, MEKK2mut PB1 HTS 28.0
C/C(=N/Nc1ncc(Br)cn1)c1ccc(Br)cc1	MEKK2wt PB1 HTS -2.0
COCCN(C(=O)COC(=O)/C=C/c1ccc2c(c1)OCO2)c1c(N)n(Cc2ccccc2)c(=O)[nH]c1=O	none (no result: MEKK2wt PB1 HTS, MEKK3 PB1 HTS, MEKK2mut PB1 HTS)
CC1=NN(c2ccccc2)C(=O)/C1=C/c1c(O)n(-c2ccc(F)cc2)[nH]c1=O	none
CCCCCCOc1ccc(N2C(=O)CC(NCc3ccc(S(N)(=O)=O)cc3)C2=O)cc1 (stereo not given)	MEKK2wt PB1 HTS -4.0
Cc1c(C)n(C)c2ccc(C(=O)NCCCN3CCCCC3)cc12	MEKK2wt PB1 HTS 154.0, MEKK2mut PB1 HTS 25.0
COc1cccc(CCNC(=O)C2CCCN(c3ncnc4c3nc3n4CCCCC3)C2)c1OC (stereo not given)	none
CC(=O)N1CCC(C(=O)NCCOc2ccc(C)cc2)CC1	none
O=C1NCCCC2c3cc(O)c4ccccc4c3OC12N1CCCCC1 (stereo not given)	Apaf-1 inh 93.0
COc1ccc(N=CC2=C(Nc3ccc(OC)cc3)c3c(C)nn(-c4ccccn4)c3CC2)cc1	Apaf-1 inh 93
Cc1ccc(-c2cc(C(=O)NCCCN3CCOCC3)c3ccccc3n2)cc1C	none
CN1C(=O)/C(=C\c2ccccc2F)Sc2ccc(C(=O)NC3CCN(Cc4ccccc4)CC3)cc21	MEKK2wt PB1 HTS 168.0
Cc1ccc(Nc2nc3c(c(=O)[nH]c(=O)n3C)n2Cc2ccc(F)cc2)cc1	none
O=C1NN(c2cccc(Br)c2)C(=O)/C1=C/c1ccc(-c2cc([N+](=O)[O-])ccc2O)o1	MEKK2wt PB1 HTS 29.0[inhibitor], MEKK3 PB1 HTS 36.0[inhibitor]
CCN(CC)CCN(C(=O)/C=C/c1cccs1)c1nc2ccc(Cl)cc2s1	MEKK2wt PB1 HTS 156.0
O=C(c1ccc(Cn2cc([N+](=O)[O-])cn2)o1)N1CCCCCC1	none
COC(=O)c1ccc(NC(=O)CCC(=O)c2ccc(F)cc2)cc1	none
CCN(CC)S(=O)(=O)c1cc(NC(=O)c2n[nH]c(=O)c3ccccc23)ccc1C	MEKK2wt PB1 HTS -3.0
O=C(Nc1ccccn1)c1cccc(S(=O)(=O)N2CCCC2)c1	MEKK3 PB1 HTS 82.0[inhibitor]
CCOC(=O)C1Nc2ccc(C(F)(F)F)cc2C2c3ccccc3CC12 (stereo not given)	none
COc1ccc(-c2cc(C(=O)O)c3c(C)nn(-c4ccccn4)c3n2)cc1	none
COc1cccc(N2CCN(c3ncnc4c3[nH]c3ccc(F)cc34)CC2C)c1 (stereo not given)	MEKK2wt PB1 HTS 164
COCCNC(=O)CSc1nnc(-c2ccccc2F)n1Cc1ccccc1	none
O=C1NCCN/C1=C\C(=O)c1ccc(Br)cc1	none
COc1cc2[nH]c(C(=O)NN)c(N)c2cc1OC	Apaf-1 inh 48.1
CCN(Cc1cc2ccccc2[nH]c1=O)C(=O)c1cccc([N+](=O)[O-])c1	none
C#CCOCCOCCOCCNc1nc(N2CCN(C(=O)CCCCCCCCCCNC(=O)[C@H](CO)n3cc(CCCSC)nn3)CC2)nc(N2CCN(C(=O)CCCCCCCCCCNC(=O)[C@H](CO)n3cc(CCCSC)nn3)CC2)n1	none (no result: MEKK2wt PB1 HTS, MEKK3 PB1 HTS, MEKK2mut PB1 HTS)
COC(=O)c1sc(-c2ccc(C(C)(C)C)cc2)cc1NC(=O)c1ccccc1C(=O)O	none
CCCCC1=CC2=C(c3ccco3)C(=O)C(C)(OC(=O)c3ccc(OC)cc3)C(=O)C2=CN1C1CCCC1 (stereo not given)	none
CC(C1CCN(Cc2cn(C)nc2-c2cccc(Cl)c2)CC1)N1CCOCC1 (stereo not given)	none
C=CCOc1ccc(CN(C)CC(O)COc2cccc3ccccc23)cc1 (stereo not given)	MEKK2wt PB1 HTS 142
O=C(N=C1c2ccccc2CN1c1ccccc1)c1cccc([N+](=O)[O-])c1	MEKK2wt PB1 HTS 5.0
Cc1cc(C)n(CCCN2CCC(C(=O)Nc3cccc(-c4cccc(F)c4)c3)CC2)n1	MEKK2wt PB1 HTS 158.0, MEKK2mut PB1 HTS 25.0
CCn1nc(C)c(CN2CCC(C(=O)Nc3cccc(-c4cccc(Cl)c4)c3)CC2)c1C	MEKK2wt PB1 HTS 146.0
N#Cc1ccc(NC(=O)Cn2cnc(S(=O)(=O)N3CCCC3)c2)cc1	none
O=C(O)/C=C/C(=O)Nc1ccc(OC(F)(F)F)cc1	MEKK2wt PB1 HTS -3.0
COc1cc(NCCCCCCCN)c2ncccc2c1	Apaf-1 inh 94.7
O=c1[nH][nH]c2c(N=Cc3ccccc3O)ccc(F)c12	MEKK2wt PB1 HTS 58[inhibitor], MEKK3 PB1 HTS 57[inhibitor] (no result: Apaf-1 inh, UBC13 inh)
CS(=O)(=O)Nc1cccc(C2=NN(S(C)(=O)=O)C(c3ccccc3)C2)c1 (stereo not given)	MEKK2wt PB1 HTS 23.0
CCOC(=O)c1[nH]cnc1C(=O)N1CCC(C)CC1	none (no result: MEKK2wt PB1 HTS, MEKK3 PB1 HTS, MEKK2mut PB1 HTS)
COc1ccc(S(=O)(=O)NCCN2CCOCC2)cc1[N+](=O)[O-]	MEKK2wt PB1 HTS -11[inhibitor], MEKK3 PB1 HTS 0.0[inhibitor]
CS(=O)(=O)N1N=C(c2cccs2)CC1c1ccccc1 (stereo not given)	MEKK2wt PB1 HTS 0.0
CC(C)NC1=C(Cl)C(=O)c2ccccc2C1=O	Apaf-1 inh 63.2
CCCCC(C(=O)NC(C)(C)C)N(Cc1ccccc1Cl)C(=O)c1snc(C(N)=O)c1N (stereo not given)	none
